Laboratory results from ChEMBL document CHEMBL4480455, “Anti-inflammatory Property of Imperatorin on Alveolar Macrophages and Inflammatory Lung Injury” (J Nat Prod, 2019).
Activity calls are given as the source filed them. The rule behind the calls is not given here.

Experiments:
Mus musculus [1] = assay: Antiinflammatory activity in zymosan induced C57BL/6 mouse model of lung injury assessed as reduction in PGE2 production in BALF at 4 mg/kg, ip pretreated for 3 days followed by zymosan challenge and measured after 24 hrs by ELISA; assay type: functional, organism-based
Method in brief: (§1)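 Male C57BL/6 mice, 25–30 g. Dosed i.p. daily for 3 days, then zymosan 4 mg/kg in 40 μL saline given by intratracheal instillation. After 24 h, BALF collected with five 0.2 mL PBS washes and centrifuged. Supernatant assayed for PGE2 and total protein. Cells counted by hemocytometer, and ≥300 cells on stained smears scored for differential counts. Left lung weighed, dried at 48 °C for 48 h, reweighed for wet/dry ratio.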

[2] = Effect on PGE2 level in mouse MHS cells at 1.5 to 15 ug/ml after 30 mins; conditions: 0.5 h
[3] = Effect on nitrite level in mouse MHS cells at 1.5 to 15 ug/ml after 30 mins by Griess assay; assay type: ADME, cell-based; conditions: 0.5 h
Mus musculus [4] = assay: Antiinflammatory activity in zymosan induced C57BL/6 mouse model of lung injury assessed as reduction in subepithelial collagen deposition/fibrosis at 4 mg/kg, ip pretreated for 3 days followed by zymosan challenge and measured after 24 hrs by Masson's trichrome staining based microscopic analysis; assay type: functional, organism-based
Method in brief: (§2)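 Male C57BL/6 mice dosed i.p. for 3 days, then given zymosan (4 mg/kg, i.t.) or saline. Lungs harvested 24 h later. Right lung fixed in 10% formalin, embedded in paraffin, cut into 5 μm sections, stained with H&E or Masson's trichrome and examined by microscopy. Collagen also measured by hydroxyproline assay on lung lysates. Mean ± SD, n≥4.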

Mus musculus [5] = assay: Antiinflammatory activity in zymosan induced C57BL/6 mouse model of lung injury assessed as reduction in hypertrophic smooth muscle cells at 4 mg/kg, ip pretreated for 3 days followed by zymosan challenge and measured after 24 hrs by H and E staining based microscopic analysis; assay type: functional, organism-based; method in brief: as §2
[6] = biological target: T1, I-kappa-B kinase (Mus musculus) (UniProt Q60680+O88351+O88522); assay: Inhibition of zymosan-induced IKK phosphorylation in mouse MHS cells by Western blot analysis; assay type: cell-based
Method in brief: (§3)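 MH-S cells pretreated, then stimulated with zymosan 10 μg/mL. Phospho-JAK1 (Y1022/1023), phospho-STAT3 (Y705) and phospho-IKKα/β detected by Western blot against total protein and tubulin. Zymosan time course 1–30 min for JAK1/STAT3 and 1–60 min for IKK. Normalized to control; mean ± SD, n≥3.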

Mus musculus [7] = assay: Antiinflammatory activity in zymosan induced C57BL/6 mouse model of lung injury assessed as reduction in immune cell infiltration in BALF at 4 mg/kg, ip pretreated for 3 days followed by zymosan challenge and measured after 24 hrs by Diff-Quick staining based assay; assay type: functional, organism-based; method in brief: as §1
Mus musculus [8] = assay: Antiinflammatory activity in zymosan induced C57BL/6 mouse model of lung injury assessed as reduction in wet to dry lung edema ratio at 4 mg/kg, ip pretreated for 3 days followed by zymosan challenge and measured after 24 hrs; assay type: functional, organism-based; method in brief: as §1
Mus musculus [9] = species on record: Mus musculus; assay: Antiinflammatory activity in mouse MHS cells assessed as reduction in zymosan-induced nitrite production at 1.5 to 15 ug/ml preincubated for 30 mins followed by zymosan challenge and measured after 6 to 24 hrs by Griess assay; assay type: functional, cell-based
Method in brief: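 MH-S cells pretreated for 30 min, then given zymosan 10 μg/mL for 24 h. Supernatant nitrite reacted with equal volumes of 0.1% NED and 1% sulfanilamide in 5% phosphoric acid, 10 min in the dark. Absorbance read at 520 nm. Mean ± SD, n≥3.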

[10] = biological target: Transcription factor p65 (Mus musculus) (UniProt Q04207); assay: Inhibition of zymosan-induced NFkappaB p65 nuclear translocation in mouse MHS cells at 15 ug/ml by DAPI staining based immunofluorescence microscopic analysis; assay type: cell-based
Method in brief: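 MH-S cells on coverslips pretreated, then given zymosan 10 μg/mL for 3 h. Fixed in 4% paraformaldehyde, permeabilized with 1% Triton X-100, blocked with 4% skim milk. Anti-p65 at 4 °C overnight, FITC secondary 1 h, DAPI nuclear counterstain. Fluorescence microscopy; at least three experiments.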

Mus musculus [11] = species on record: Mus musculus; assay: Antiinflammatory activity in mouse MHS cells assessed as reduction in zymosan-induced iNOS protein expression preincubated for 30 mins followed by zymosan challenge and measured after 6 to 24 hrs by Western blotting analysis; assay type: functional, cell-based
[12] = Antiinflammatory activity in mouse MHS cells assessed as reduction in zymosan-induced COX2 protein expression at 15 ug/ml preincubated for 30 mins followed by zymosan challenge and measured after 6 to 24 hrs by Western blotting analysis relative to control (reference value: 2.2 +/- 1.8); assay type: functional
[13] = biological target: Signal transducer and activator of transcription 3 (Mus musculus) (UniProt P42227); assay: Inhibition of zymosan-induced STAT3 phosphorylation in mouse MHS cells assessed as phosphorylated STAT3 level at 1.5 ug/ml by Western blot analysis relative to tubulin (reference value: 2.1); assay type: cell-based; method in brief: as §3
[14] = biological target: Signal transducer and activator of transcription 3 (Mus musculus) (UniProt P42227); assay: Effect on STAT3 phosphorylation in mouse MHS cells assessed as phosphorylated STAT3 level at 15 ug/ml by Western blot analysis relative to tubulin (reference value: 1); assay type: cell-based
Mus musculus [15] = species on record: Mus musculus; assay: Antiinflammatory activity in mouse MHS cells assessed as reduction in zymosan-induced iNOS mRNA expression preincubated for 30 mins followed by zymosan challenge and measured after 6 to 24 hrs by TRIzol reagent based qRT-PCR analysis; assay type: functional, cell-based
Method in brief: (§4)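 MH-S alveolar macrophages grown in RPMI 1640 with 10% FBS at 37 °C and 5% CO2. Cells pretreated for 30 min, then given zymosan 10 μg/mL for 6 h. mRNA measured by SYBR Green real-time PCR (95 °C 10 min; 42 cycles of 95 °C 10 s, 60 °C 60 s) with actin as reference. Normalized to control; mean ± SD, n≥3.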

[16] = biological target: Signal transducer and activator of transcription 3 (Mus musculus) (UniProt P42227); assay: Inhibition of zymosan-induced STAT3 phosphorylation in mouse MHS cells preincubated for 30 mins followed by zymosan challenge and measured after 6 to 24 hrs by Western blot analysis; assay type: cell-based
Mus musculus [17] = species on record: Mus musculus; assay: Antiinflammatory activity in mouse MHS cells assessed as reduction in zymosan-induced TNFalpha mRNA expression preincubated for 30 mins followed by zymosan challenge and measured after 6 to 24 hrs by TRIzol reagent based qRT-PCR analysis; assay type: functional, cell-based; method in brief: as §4
[18] = biological target: Tyrosine-protein kinase JAK1 (Mus musculus) (UniProt P52332); assay: Inhibition of zymosan-induced JAK1 phosphorylation in mouse MHS cells assessed as phosphorylated JAK1 level at 15 ug/ml by Western blot analysis relative to tubulin (reference value: 2.2); assay type: cell-based; method in brief: as §3
Mus musculus [19] = assay: Effect on morphological changes in lungs of C57BL/6 mouse at 4 mg/kg, ip administered for 3 days by H and E staining based microscopic analysis; assay type: ADME, organism-based; conditions: in vivo, 72 h; method in brief: as §2
[20] = biological target: T1, I-kappa-B kinase (Mus musculus); assay: Inhibition of zymosan-induced IKK phosphorylation in mouse MHS cells assessed as phosphorylated IKK level at 1.5 ug/ml by Western blot analysis relative to tubulin (reference value: 1.8); assay type: cell-based; method in brief: as §3
[21] = biological target: Tyrosine-protein kinase JAK1 (Mus musculus) (UniProt P52332); assay: Effect on JAK1 phosphorylation in mouse MHS cells assessed as phosphorylated JAK1 level at 15 ug/ml by Western blot analysis relative to tubulin (reference value: 1); assay type: cell-based
Mus musculus [22] = species on record: Mus musculus; assay: Antiinflammatory activity in mouse MHS cells assessed as reduction in zymosan-induced COX2 protein expression preincubated for 30 mins followed by zymosan challenge and measured after 6 to 24 hrs by Western blotting analysis; assay type: functional, cell-based

Signal transducer and activator of transcription 3 (Mus musculus), sequence (P42227 whole entry): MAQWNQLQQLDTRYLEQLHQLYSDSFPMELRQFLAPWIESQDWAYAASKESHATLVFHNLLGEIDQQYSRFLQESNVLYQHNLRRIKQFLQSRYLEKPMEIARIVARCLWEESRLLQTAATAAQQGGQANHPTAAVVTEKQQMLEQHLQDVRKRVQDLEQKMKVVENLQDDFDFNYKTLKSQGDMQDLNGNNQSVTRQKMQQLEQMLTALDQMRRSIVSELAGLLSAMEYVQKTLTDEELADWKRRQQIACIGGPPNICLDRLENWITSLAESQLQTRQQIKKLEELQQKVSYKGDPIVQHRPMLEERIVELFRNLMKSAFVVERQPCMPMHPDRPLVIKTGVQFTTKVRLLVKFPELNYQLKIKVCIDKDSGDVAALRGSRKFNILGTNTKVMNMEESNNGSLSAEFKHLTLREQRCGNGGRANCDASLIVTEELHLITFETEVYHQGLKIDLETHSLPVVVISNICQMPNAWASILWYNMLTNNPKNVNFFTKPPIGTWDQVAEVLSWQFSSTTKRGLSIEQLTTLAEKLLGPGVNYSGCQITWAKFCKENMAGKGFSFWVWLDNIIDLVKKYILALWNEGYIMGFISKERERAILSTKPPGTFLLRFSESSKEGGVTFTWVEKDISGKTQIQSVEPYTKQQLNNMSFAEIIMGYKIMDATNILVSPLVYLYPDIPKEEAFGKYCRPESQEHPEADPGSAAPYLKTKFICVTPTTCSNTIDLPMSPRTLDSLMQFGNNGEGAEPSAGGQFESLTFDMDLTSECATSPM
Tyrosine-protein kinase JAK1 (Mus musculus), sequence (P52332 whole entry): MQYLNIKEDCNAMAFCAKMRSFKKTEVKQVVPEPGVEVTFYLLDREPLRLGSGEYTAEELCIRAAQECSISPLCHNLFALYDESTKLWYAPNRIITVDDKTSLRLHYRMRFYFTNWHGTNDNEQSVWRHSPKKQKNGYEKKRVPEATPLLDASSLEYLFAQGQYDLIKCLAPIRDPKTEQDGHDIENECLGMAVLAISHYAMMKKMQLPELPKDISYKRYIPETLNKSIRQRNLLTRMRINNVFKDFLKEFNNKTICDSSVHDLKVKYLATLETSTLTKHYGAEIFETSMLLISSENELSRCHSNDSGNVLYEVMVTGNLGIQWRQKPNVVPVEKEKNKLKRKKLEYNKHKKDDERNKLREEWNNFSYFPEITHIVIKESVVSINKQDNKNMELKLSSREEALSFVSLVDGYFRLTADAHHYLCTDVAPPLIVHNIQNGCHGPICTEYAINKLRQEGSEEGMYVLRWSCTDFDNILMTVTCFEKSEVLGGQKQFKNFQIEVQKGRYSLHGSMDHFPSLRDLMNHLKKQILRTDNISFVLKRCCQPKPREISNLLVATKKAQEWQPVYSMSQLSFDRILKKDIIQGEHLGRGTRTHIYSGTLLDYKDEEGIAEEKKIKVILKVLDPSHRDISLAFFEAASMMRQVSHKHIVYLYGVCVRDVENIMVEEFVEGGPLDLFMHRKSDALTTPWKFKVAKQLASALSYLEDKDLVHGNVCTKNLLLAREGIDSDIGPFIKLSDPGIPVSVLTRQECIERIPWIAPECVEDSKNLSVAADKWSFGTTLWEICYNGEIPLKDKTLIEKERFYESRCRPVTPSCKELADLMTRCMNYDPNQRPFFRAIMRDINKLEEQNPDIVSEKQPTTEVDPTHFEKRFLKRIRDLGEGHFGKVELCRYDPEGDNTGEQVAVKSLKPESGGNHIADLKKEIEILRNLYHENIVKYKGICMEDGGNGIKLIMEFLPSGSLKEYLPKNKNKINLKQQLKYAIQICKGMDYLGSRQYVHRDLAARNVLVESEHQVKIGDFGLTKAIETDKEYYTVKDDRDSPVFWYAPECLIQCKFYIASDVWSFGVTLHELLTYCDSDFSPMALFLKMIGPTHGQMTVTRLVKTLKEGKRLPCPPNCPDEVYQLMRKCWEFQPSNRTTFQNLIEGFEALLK
Transcription factor p65 (Mus musculus), sequence (Q04207 whole entry): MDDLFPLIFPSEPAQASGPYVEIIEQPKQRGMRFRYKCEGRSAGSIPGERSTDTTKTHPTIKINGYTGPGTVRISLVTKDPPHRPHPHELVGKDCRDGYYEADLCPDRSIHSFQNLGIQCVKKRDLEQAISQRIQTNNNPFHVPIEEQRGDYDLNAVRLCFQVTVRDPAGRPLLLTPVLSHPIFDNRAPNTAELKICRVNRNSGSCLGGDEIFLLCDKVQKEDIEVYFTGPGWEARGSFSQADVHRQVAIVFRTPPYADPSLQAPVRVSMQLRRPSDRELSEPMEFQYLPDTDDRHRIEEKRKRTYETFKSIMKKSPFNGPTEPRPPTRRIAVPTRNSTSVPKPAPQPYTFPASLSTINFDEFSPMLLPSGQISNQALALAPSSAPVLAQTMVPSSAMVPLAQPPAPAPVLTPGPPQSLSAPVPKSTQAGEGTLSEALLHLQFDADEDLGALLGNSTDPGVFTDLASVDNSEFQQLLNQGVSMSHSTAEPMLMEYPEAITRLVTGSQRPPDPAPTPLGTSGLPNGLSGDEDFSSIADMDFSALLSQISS

**Q.** With `CC(C)=CCOc1c2occc2cc2ccc(=O)oc12` [PENTOSALEN] as the compound, how does the Activity (Mus musculus [1]) read?
**A.** Its Activity is “Active”.

**Q.** And the Activity [2]?
**A.** Its Activity is “Non-Toxic”.

**Q.** And the Activity [3]?
**A.** The Activity was “Non-Toxic”.

**Q.** What about the Activity (Mus musculus [4]) of the same compound?
**A.** Its Activity is “Active”.

**Q.** What about the Activity (Mus musculus [5]) of the same compound?
**A.** The Activity was “Active”.

**Q.** And the inhibition [6]?
**A.** The inhibition was “Dose-dependent effect”.

**Q.** What about the Activity (Mus musculus [7]) of the same compound?
**A.** Its Activity is “Active”.

**Q.** What about the Activity (Mus musculus [8]) of the same compound?
**A.** Its Activity is “Active”.

**Q.** What about the Activity (Mus musculus [9]) of the same compound?
**A.** The Activity was “Active”.

**Q.** And the inhibition [10]?
**A.** Its inhibition is “Active”.

**Q.** And the Activity (Mus musculus [11])?
**A.** The Activity was “Dose-dependent effect”.

**Q.** And the “fold change (FC)” value [12]?
**A.** The value was 1.8.

**Q.** And the fold change (FC) [13]?
**A.** Its fold change (FC) is 1.8.

**Q.** And the fold change (FC) [14]?
**A.** Its fold change (FC) is 1.2.

**Q.** What about the Activity (Mus musculus [15]) of the same compound?
**A.** Its Activity is “Dose-dependent effect”.

**Q.** And the inhibition [16]?
**A.** The inhibition was “Dose-dependent effect”.

**Q.** What about the Activity (Mus musculus [17]) of the same compound?
**A.** The Activity was “Dose-dependent effect”.

**Q.** What about the fold change (FC) [18] of the same compound?
**A.** Its fold change (FC) is 1.3.

**Q.** What about the Activity (Mus musculus [19]) of the same compound?
**A.** The Activity was “Non-Toxic”.

**Q.** What about the fold change (FC) [20] of the same compound?
**A.** Its fold change (FC) is 1.2.

**Q.** And the fold change (FC) [21]?
**A.** Its fold change (FC) is 1.2.

**Q.** What about the Activity (Mus musculus [22]) of the same compound?
**A.** Its Activity is “Dose-dependent effect”.
